Reference: ChEMBL document CHEMBL3808369, “Identification of Cyproheptadine as an Inhibitor of SET Domain Containing Lysine Methyltransferase 7/9 (Set7/9) That Regulates Estrogen-Dependent Transcription” (J Med Chem, 2016)
pIC50: −log10 of the molar value. Calls of active or inactive are those of the source. No cut-off for these calls is given here.

Legend:
[1] = system: MCF7; experiment: Effect on ERalpha mRNA expression in human MCF7 cells at 4.3 to 43 uM after 48 hrs by RT-PCR analysis; format: functional, cell-based
Method in brief: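 MCF7 cells were treated with or without compound for 48 h. Total RNA was isolated with TRIzol. ERα and GAPDH mRNA levels were measured by semiquantitative RT-PCR.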

[2] = system: MCF7; experiment: Antitumor activity against Fucci introduced human MCF7 cells xenografted in Balb/c-nu/nu mouse at 20 mg/kg, ip qd administered as continuous dose for 8 days measured every 3 to 4 days until day 15; format: functional, organism-based
Method in brief: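 Female Balb/C-nu/nu mice, 7 weeks old, each inoculated with about 2 × 10^7 Fucci-MCF7 cells in the mammary gland. Dosing started when tumors reached about 100 mm3, 13 days after inoculation. 20 mg/kg given ip once daily, days 1–8, in saline with 10% ethanol; a vehicle group ran alongside. Caliper tumor volume (a2b)/2 and body weight were recorded every 3 or 4 days to day 15. Six mice per group, mean ± SE.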

[3] = target: T1, Histone-lysine N-methyltransferase SUV39H1 (Homo sapiens) (UniProt O43463); experiment: Inhibition of Suv39h1 (unknown origin) by ELISA
T1 sequence (whole entry): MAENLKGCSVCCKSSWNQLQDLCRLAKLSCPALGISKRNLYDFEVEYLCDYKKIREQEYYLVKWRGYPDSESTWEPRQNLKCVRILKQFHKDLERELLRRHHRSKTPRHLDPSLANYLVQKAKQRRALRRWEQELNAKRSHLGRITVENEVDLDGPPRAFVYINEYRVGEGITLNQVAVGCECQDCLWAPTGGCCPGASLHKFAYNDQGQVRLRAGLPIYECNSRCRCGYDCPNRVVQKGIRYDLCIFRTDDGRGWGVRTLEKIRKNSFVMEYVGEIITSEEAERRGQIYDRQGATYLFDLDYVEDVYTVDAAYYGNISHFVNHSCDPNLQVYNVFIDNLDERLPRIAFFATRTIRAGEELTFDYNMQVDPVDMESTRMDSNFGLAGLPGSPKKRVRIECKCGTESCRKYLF

[4] = target: T2, Histone-lysine N-methyltransferase SETD7 (Homo sapiens) (UniProt Q8WTS6); experiment: Inhibition of Set7/9 in human MCF7 cells assessed as suppression of beta-estradiol-induced cell viability incubated for 4 days by haemocytometer; format: cell-based
T2 sequence (whole entry): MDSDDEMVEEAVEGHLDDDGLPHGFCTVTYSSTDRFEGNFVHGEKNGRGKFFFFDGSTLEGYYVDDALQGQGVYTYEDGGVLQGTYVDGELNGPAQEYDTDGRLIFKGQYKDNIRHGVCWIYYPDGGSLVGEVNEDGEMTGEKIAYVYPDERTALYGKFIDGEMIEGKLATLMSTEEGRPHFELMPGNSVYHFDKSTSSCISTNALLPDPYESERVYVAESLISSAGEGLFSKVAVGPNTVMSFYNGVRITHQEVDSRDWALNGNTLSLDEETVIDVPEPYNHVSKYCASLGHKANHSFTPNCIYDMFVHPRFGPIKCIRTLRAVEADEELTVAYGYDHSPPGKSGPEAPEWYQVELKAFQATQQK
Method in brief: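 MCF7 cells (1.5 × 10^4 per well) switched to estrogen-free medium after 24 h. Drug added with or without 10 nM β-estradiol, 4 days' incubation. Cells counted by hemocytometer. Four independent assays.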

[5] = target: T3, Histone-lysine N-methyltransferase SETD7 (Homo sapiens, UniProt Q8WTS6); experiment: Inhibition of recombinant Set7/9 (unknown origin) expressed in Escherichia coli BL21 (DE3) using biotinylated histone H3-derived peptide/SAM as substrate by alphaLISA
T3 sequence (Q8WTS6 whole entry): T2 sequence (whole entry)

[6] = target: T2, Histone-lysine N-methyltransferase SETD7 (Homo sapiens); experiment: Inhibition of Set7/9 in human MCF7 cells assessed as suppression of beta-estradiol-induced ERE promoter activation at 14 to 43 uM preincubated for 18 hrs followed by beta-estradiol addition measured after 24 hrs by luciferase reporter gene assay; format: cell-based
Method in brief: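 MCF7 cells held in estrogen-free medium (phenol red-free RPMI, 10% charcoal-stripped FBS) for 3 days. Cells were then transfected with a 3×ERE firefly luciferase reporter plus a TK-Renilla control. Drug added 6 h later; after 18 h, ±10 nM β-estradiol for 24 h. Firefly signal normalised to Renilla, expressed as fold over unstimulated cells. Four independent assays.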

[7] = target: T2, Histone-lysine N-methyltransferase SETD7 (Homo sapiens); experiment: Inhibition of recombinant his-tagged Set7/9 (unknown origin) expressed in Escherichia coli BL21 (DE3) using GST-fused histone H3 (1 to 57 residues) as substrate preincubated for 1 hr followed by substrate addition measured after 1 hr by Western blot analysis
Method in brief: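 His-Set7/9 (0.2 μg/μL) preincubated with or without inhibitor in HMT buffer for 1 h. Then 1 mM SAM and 0.01 μg/μL GST-histone H3 (1−57) were added and incubated 1 h at 37 °C. Reactions were stopped in SDS loading buffer and immunoblotted with an anti-H3K4me1 antibody.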

Compound: CN1CCC(=C2c3ccccc3C=Cc3ccccc32)CC1 [CYPROHEPTADINE]
- Activity [1]: inactive
- TGI [2]: Active
- inhibition [3]: Active
- inhibition [4]: Dose-dependent effect
- pIC50 [5]: 6.00
- inhibition [6]: Active
- inhibition [7]: Active
